In brackets after ≈: the same amount, converted by molar mass.
What was measured:
[1] = system: Bel-7402; test: Antiproliferative activity against Bel7402 cells after 72 hrs by MTT assay; format: functional, cell-based; details: Homo sapiens, Bel-7402, 72 h
In short: (§1)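 Cells were exposed to compound for 72 h. MTT in RPMI-1640 was then added and incubated for a further 4 h at 37 °C. Three replicate wells were used per point. IC50 for cell-viability inhibition was calculated from three independent experiments.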

[2] = Antiproliferative activity against ECA109 cells after 72 hrs by MTT assay; format: functional, cell-based; details: Homo sapiens, ECa-109, 72 h; in short: as §1
[3] = system: PC-3; test: Antiproliferative activity against PC3 cells after 72 hrs by MTT assay; format: functional, cell-based; details: Homo sapiens, PC-3, 72 h; in short: as §1
[4] = system: MCF7; test: Antiproliferative activity against MCF7 cells after 72 hrs by MTT assay; format: functional, cell-based; details: Homo sapiens, MCF7, 72 h; in short: as §1
[5] = system: HL-60; test: Antiproliferative activity against HL60 cells after 72 hrs by MTT assay; format: functional, cell-based; details: Homo sapiens, HL-60, 72 h; in short: as §1
[6] = system: A549; test: Antiproliferative activity against A549 cells after 72 hrs by MTT assay; format: functional, cell-based; details: Homo sapiens, A549, 72 h; in short: as §1
[7] = system: HL-60; test: Induction of apoptosis in HL60 cells assessed as DNA fragmentation at 0.5 ug/mL after 48 hrs by flow cytometry; format: functional, Homo sapiens
In short: (§2)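 HL-60 cells in exponential growth were treated for 48 h. They were washed twice in PBS and fixed in 70% ethanol at −20 °C. Cells were then RNase-treated for 1 h at 37 °C and stained with propidium iodide for 30 min at 4 °C. DNA content of 2 × 10⁴ cells was read by flow cytometry, and the sub-G0/G1 fraction was taken as apoptotic.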

[8] = system: HL-60; test: Induction of apoptosis in HL60 cells assessed as DNA fragmentation at 1.0 ug/mL after 48 hrs by flow cytometry; format: functional, Homo sapiens; in short: as §2
[9] = system: HL-60; test: Induction of apoptosis in HL60 cells assessed as DNA fragmentation at 2 ug/mL after 48 hrs by flow cytometry; format: functional, Homo sapiens; in short: as §2
[10] = system: CCRF S-180; test: Antitumor activity against S180 cells inoculated in ICR mouse assessed as tumor weight at 80 mg/kg, ip after 8 days; format: functional; details: route intraperitoneal
In short: (§3)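 S180 sarcoma was first passaged in mice for 7 days, then 2.5 × 10⁶ viable cells/mouse were injected s.c. into the armpit of female ICR mice. Compound was given i.p. once daily for 7 consecutive days, starting 24 h after inoculation. Group sizes were 10, or 20 for the saline control. Cyclophosphamide 50.0 mg/kg was the positive control. On day 8 tumors were excised and weighed, and inhibition = (C − T)/C × 100 using mean tumor weights.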

[11] = system: CCRF S-180; test: Antitumor activity against S180 cells inoculated in ICR mouse assessed as inhibition at 80 mg/kg, ip after 8 days relative to control; format: functional; details: CCRF S-180, ip, 192 h, route intraperitoneal; in short: as §3
[12] = system: CCRF S-180; test: Antitumor activity against S180 cells inoculated in ICR mouse assessed as inhibition at 50 mg/kg, ip after 8 days relative to control; design: scale not given: the % may be the effect or the level left; details: route intraperitoneal

Row | SMILES | IC50 [1] [µg/mL] | IC50 [3] [µg/mL] | IC50 [4] [µg/mL] | IC50 [5] [µg/mL] | IC50 [6] [µg/mL] | IC50 [2] [µg/mL] | Activity [7] [%] | Activity [8] [%] | Activity [9] [%] | Activity [10] [g] | inhibition in vivo at 80 mg/kg [11] [%] | Activity [12] [%]
1 | CCOC12SN(c3ccc(NC(C)=O)cc3Cl)N=C1c1ccccc1OC2(OCC)c1ccc(Cl)cc1 (racemic) | 21.3 (≈ 38.1 µM) | 4.1 (≈ 7.34 µM) | 23.3 (≈ 41.7 µM) | 2.2 (≈ 3.94 µM) | 4.2 (≈ 7.52 µM) | 9.6 (≈ 17.2 µM) | – | – | – | – | – | –
2 | CCOC12SN(c3ccc([N+](=O)[O-])cc3Cl)N=C1c1cc(C)ccc1OC2(OCC)c1cc2c(cc1Cl)OCO2 (racemic) | > 50 | > 50 | > 25 | > 25 | > 50 | > 50 | – | – | – | – | – | –
3 | CCOC12SN(c3ccc(S(C)(=O)=O)cc3Cl)N=C1c1ccccc1OC2(OCC)c1ccc(Cl)cc1 (racemic) | 10.3 (≈ 17.8 µM) | 3.1 (≈ 5.35 µM) | 4.1 (≈ 7.07 µM) | 2.8 (≈ 4.83 µM) | 4.9 (≈ 8.46 µM) | 5.9 (≈ 10.2 µM) | 3.9 | 25.3 | 68.3 | 0.63 | 48.2 | –
4 | CCOC12SN(c3ccc(S(C)(=O)=O)cc3Cl)N=C1c1ccccc1OC2(OCC)c1ccc(OC)cc1 (racemic) | 23.5 (≈ 40.9 µM) | 3.5 (≈ 6.09 µM) | > 25 | 1.8 (≈ 3.13 µM) | 3.3 (≈ 5.74 µM) | 5.9 (≈ 10.3 µM) | – | – | – | – | – | –
5 | CCOC12SN(c3ccc(S(C)(=O)=O)cc3Cl)N=C1c1cc(C)ccc1OC2(OCC)c1ccc(Cl)cc1 (racemic) | 7.3 (≈ 12.3 µM) | 6 (≈ 10.1 µM) | 2.5 (≈ 4.21 µM) | 6 (≈ 10.1 µM) | 10.3 (≈ 17.4 µM) | 11.5 (≈ 19.4 µM) | – | – | – | – | – | –
6 | CCOC12SN(c3ccc([N+](=O)[O-])cc3Cl)N=C1c1ccccc1OC2(OCC)c1ccc(Cl)cc1 (racemic) | 11.8 (≈ 21.6 µM) | 4.1 (≈ 7.5 µM) | 15 (≈ 27.5 µM) | 2.2 (≈ 4.03 µM) | 3.8 (≈ 6.95 µM) | 6.9 (≈ 12.6 µM) | – | – | – | – | – | –
7 | CCOC12SN(c3ccc(S(C)(=O)=O)cc3Cl)N=C1c1cc(C)ccc1OC2(OCC)c1ccc(OC)cc1 (racemic) | 40.4 (≈ 68.6 µM) | 0.6 (≈ 1.02 µM) | > 25 | 0.6 (≈ 1.02 µM) | 1.1 (≈ 1.87 µM) | 1.5 (≈ 2.55 µM) | – | – | – | – | – | –
8 | CCOC12SN(c3ccc(NC(C)=O)cc3Cl)N=C1c1cc(C)ccc1OC2(OCC)c1ccc(Cl)cc1 (racemic) | 10.5 (≈ 18.3 µM) | 2.4 (≈ 4.19 µM) | 19.8 (≈ 34.6 µM) | 1.3 (≈ 2.27 µM) | 2.5 (≈ 4.37 µM) | 4.1 (≈ 7.16 µM) | – | – | – | – | – | –
9 | O=P1(N(CCCl)CCCl)NCCCO1 (stereo not given) [CYCLOPHOSPHAMIDE ANHYDROUS] | – | – | – | – | – | – | – | – | – | – | – | 45.4
10 | O=C1CC(c2ccccc2)Oc2ccccc21 (stereo not given) [FLAVANONE] | > 50 | 16.6 (≈ 74 µM) | > 25 | 3.4 (≈ 15.2 µM) | 14.2 (≈ 63.3 µM) | 27.7 (≈ 124 µM) | – | – | – | – | – | –

Second part, led by results:

Row | IC50 [1] [µg/mL] | IC50 [3] [µg/mL] | IC50 [4] [µg/mL] | IC50 [5] [µg/mL] | IC50 [6] [µg/mL] | SMILES | IC50 [2] [µg/mL] | Activity [7] [%] | Activity [8] [%] | Activity [9] [%] | Activity [10] [g] | inhibition in vivo at 80 mg/kg [11] [%] | Activity [12] [%]
11 | 21.8 (≈ 39.2 µM) | > 50 | > 25 | > 25 | > 50 | CCOC12SN(c3ccc([N+](=O)[O-])cc3Cl)N=C1c1cc(C)ccc1OC2(OCC)c1ccc(OC)cc1 (racemic) | > 50 | – | – | – | – | – | –
12 | > 50 | > 50 | > 25 | > 25 | > 50 | CCOC12SN(c3ccc([N+](=O)[O-])cc3Cl)N=C1c1c(OC)cc(OC)c(Cl)c1OC2(OCC)c1ccccc1Cl (racemic) | > 50 | – | – | – | – | – | –
13 | > 50 | 15.8 (≈ 24.7 µM) | > 25 | 6.7 (≈ 10.5 µM) | > 50 | CCOC12SN(c3ccc([N+](=O)[O-])cc3Cl)N=C1c1c(OC)cc(OC)c(Cl)c1OC2(OCC)c1ccc(Cl)cc1 (racemic) | > 50 | – | – | – | – | – | –
14 | > 50 | > 50 | > 25 | > 25 | > 50 | CCOC12SN(c3ccc([N+](=O)[O-])cc3Cl)N=C1c1cc(C)ccc1OC2(OCC)c1cc(OC)c(OC)cc1Cl (racemic) | > 50 | – | – | – | – | – | –
15 | 8.2 (≈ 15.1 µM) | 5.7 (≈ 10.5 µM) | 23.3 (≈ 43 µM) | 3.3 (≈ 6.09 µM) | 5.1 (≈ 9.41 µM) | CCOC12SN(c3ccc([N+](=O)[O-])cc3Cl)N=C1c1ccccc1OC2(OCC)c1ccc(OC)cc1 (racemic) | 9.6 (≈ 17.7 µM) | – | – | – | – | – | –
16 | 18.6 (≈ 33.2 µM) | > 50 | > 25 | > 25 | 7.8 (≈ 13.9 µM) | CCOC12SN(c3ccc([N+](=O)[O-])cc3Cl)N=C1c1cc(C)ccc1OC2(OCC)c1ccc(Cl)cc1 (racemic) | 14.8 (≈ 26.4 µM) | – | – | – | – | – | –
17 | > 50 | 7.3 (≈ 11.8 µM) | > 25 | 16.8 (≈ 27.1 µM) | > 50 | CCOC12SN(c3ccc([N+](=O)[O-])cc3Cl)N=C1c1c(OC)cc(OC)c(Cl)c1OC2(OCC)c1ccc(C)cc1 (racemic) | 7.3 (≈ 11.8 µM) | – | – | – | – | – | –
18 | > 50 | 19.2 (≈ 30.2 µM) | > 25 | 23.2 (≈ 36.4 µM) | 17.7 (≈ 27.8 µM) | CCOC12SN(c3ccc([N+](=O)[O-])cc3Cl)N=C1c1c(OC)cc(OC)c(Cl)c1OC2(OCC)c1ccc(OC)cc1 (racemic) | > 50 | – | – | – | – | – | –
19 | > 50 | 2.9 (≈ 4.73 µM) | 5.5 (≈ 8.97 µM) | 3.2 (≈ 5.22 µM) | 5.4 (≈ 8.81 µM) | COc1cc(OC)c2c(c1Cl)OC(OC)(c1ccc(Cl)cc1)C1(OC)SN(c3ccc([N+](=O)[O-])cc3Cl)N=C21 (racemic) | 5.7 (≈ 9.3 µM) | – | – | – | – | – | –
20 | 24.8 (≈ 36.8 µM) | > 50 | 12.6 (≈ 18.7 µM) | 5.6 (≈ 8.31 µM) | 14.5 (≈ 21.5 µM) | CCOC12SN(c3ccc(S(C)(=O)=O)cc3Cl)N=C1c1c(OC)cc(OC)c(Cl)c1OC2(OCC)c1ccc(Cl)cc1 (racemic) | 20.1 (≈ 29.8 µM) | – | – | – | – | – | –
